SMILES strings stand for the structures. Active and inactive are the calls of the source. The calls are words filed in the database; no cut-off is given here.

A word on the EC50: it is the concentration giving half of the maximal effect.

A short description of data set [1]: Selectivity index, ratio of IC50 for human Hs888Lu cells to EC50 for human RC-K8 cells measured after 24 hrs by CellTiter-Glo luminescent assay. In kind it is toxicity. The settings on record: Hs888Lu cells (IC50) versus RC-K8 cells (EC50). The essentials: (§1)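 High-throughput viability screen of test agents across a panel of 22 cancerous and noncancerous human cell lines. Viability was read by CellTiter-Glo luminescence.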
(ATP-based viability assays read luminescence as a measure of living cells.)

Data set [2] is described as follows: Selectivity index, ratio of IC50 for human Hs888Lu cells to EC50 for human SU-DHL-4 cells measured after 24 hrs by CellTiter-Glo luminescent assay. Format: toxicity. The settings on record: Hs888Lu cells (IC50) versus SU-DHL-4 cells (EC50). The essentials: as §1
Data set [3] is described as follows: Selectivity index, ratio of IC50 for human Hs888lu cells to EC50 for human HS578T cells measured after 24 hrs by CellTiter-Glo luminescent assay. A digest of the protocol: as §1
Data set [4] addresses T1, Inhibitor of nuclear factor kappa-B kinase subunit alpha (Homo sapiens) (UniProt O15111).
T1 sequence (whole entry): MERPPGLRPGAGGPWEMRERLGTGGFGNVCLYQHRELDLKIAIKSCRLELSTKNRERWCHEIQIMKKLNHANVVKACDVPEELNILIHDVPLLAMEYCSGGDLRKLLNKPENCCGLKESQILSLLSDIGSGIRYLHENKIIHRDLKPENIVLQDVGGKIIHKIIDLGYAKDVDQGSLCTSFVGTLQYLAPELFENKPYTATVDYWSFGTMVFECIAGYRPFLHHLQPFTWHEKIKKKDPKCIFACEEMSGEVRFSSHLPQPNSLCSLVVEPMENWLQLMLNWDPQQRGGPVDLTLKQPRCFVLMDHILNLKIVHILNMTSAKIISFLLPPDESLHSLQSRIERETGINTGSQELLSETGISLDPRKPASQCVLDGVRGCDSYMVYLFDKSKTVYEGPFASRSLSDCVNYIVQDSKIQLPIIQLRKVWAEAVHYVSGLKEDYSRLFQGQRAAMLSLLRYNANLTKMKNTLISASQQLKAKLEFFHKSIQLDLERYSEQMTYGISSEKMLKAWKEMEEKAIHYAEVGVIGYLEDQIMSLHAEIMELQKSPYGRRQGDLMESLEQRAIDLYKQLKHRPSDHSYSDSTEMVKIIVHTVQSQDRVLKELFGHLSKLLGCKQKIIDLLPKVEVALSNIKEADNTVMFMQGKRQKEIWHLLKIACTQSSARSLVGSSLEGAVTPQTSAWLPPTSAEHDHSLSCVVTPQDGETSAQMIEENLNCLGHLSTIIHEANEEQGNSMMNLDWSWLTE
Nature of the data set: Inhibition of IKKalpha in human HeLa cells assessed as reduction in IL-1 beta-stimulated IKK alpha nuclear translocation at 10 uM pretreated with compound for 4 hrs followed by stimulation with IL-1 beta for 1 hr by immunohistochemical staining/confocal microscopy. Format: cell-based. The essentials:
(§2)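 HeLa cells were pretreated with DMSO or test agent for 4 h, then stimulated with IL-1β (or vehicle) for 1 h. NF-κB pathway members were immunostained with AF488-tagged antibodies, nuclei were counterstained with DAPI, and compartmental localization was imaged by confocal microscopy.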

Data set [5] in a line: Selectivity index, ratio of IC50 for human Hs578Bst cells to EC50 for human HCC1599 cells measured after 24 hrs by CellTiter-Glo luminescent assay. Format: toxicity. The settings on record: Hs578Bst cells (IC50) versus HCC1599 cells (EC50). The essentials:
as §1

The target of data set [6] is T1, Inhibitor of nuclear factor kappa-B kinase subunit alpha (Homo sapiens). Nature of the data set: Inhibition of IKK alpha nuclear translocation in human HEK-293T cells assessed as reduction in IKK alpha level in nucleus at 15 uM pretreated with compound for 1 hr followed by stimulation with IL-1 beta for 3 hrs by western blot analysis. In kind it is subcellular. The essentials:
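HEK 293T cells were pretreated with vehicle or test agent, then stimulated with IL-1β (or vehicle). Cells were lysed and nuclei separated, and the cytosolic and nuclear fractions were each probed for IKKα and IKKβ by Western blotting.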
(In general: In western blotting, separated proteins are transferred to a membrane and probed.)

Data set [7] can be described thus: Selectivity index, ratio of IC50 for human Hs888lu cells to EC50 for human HCC1599 cells measured after 24 hrs by CellTiter-Glo luminescent assay. A digest of the protocol:
as §1

Data set [8] concerns the target T2, Inhibitor of nuclear factor kappa-B kinase subunit beta (Homo sapiens) (UniProt O14920).
T2 sequence (whole entry): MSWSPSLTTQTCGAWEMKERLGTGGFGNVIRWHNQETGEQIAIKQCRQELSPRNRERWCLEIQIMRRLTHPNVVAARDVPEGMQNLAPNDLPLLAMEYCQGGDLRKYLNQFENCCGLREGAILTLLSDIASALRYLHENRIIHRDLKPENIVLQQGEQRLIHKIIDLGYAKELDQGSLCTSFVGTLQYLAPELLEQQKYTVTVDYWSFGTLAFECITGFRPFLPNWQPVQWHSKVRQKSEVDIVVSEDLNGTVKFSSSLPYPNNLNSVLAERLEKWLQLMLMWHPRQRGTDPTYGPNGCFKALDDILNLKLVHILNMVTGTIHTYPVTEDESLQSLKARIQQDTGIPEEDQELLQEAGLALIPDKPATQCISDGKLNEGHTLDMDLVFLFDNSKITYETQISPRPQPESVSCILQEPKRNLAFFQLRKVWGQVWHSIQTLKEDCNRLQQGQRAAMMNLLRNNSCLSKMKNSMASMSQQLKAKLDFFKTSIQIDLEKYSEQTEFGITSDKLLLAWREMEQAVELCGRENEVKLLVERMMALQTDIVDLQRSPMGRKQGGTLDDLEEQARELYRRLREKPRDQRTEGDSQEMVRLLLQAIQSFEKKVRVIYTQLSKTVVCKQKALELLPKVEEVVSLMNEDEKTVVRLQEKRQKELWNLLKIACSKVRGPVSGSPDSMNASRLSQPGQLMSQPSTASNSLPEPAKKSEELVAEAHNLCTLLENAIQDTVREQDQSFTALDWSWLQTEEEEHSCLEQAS
Nature of the data set: Inhibition of IKKbeta in human HeLa cells assessed as reduction in IL-1 beta-stimulated IKK beta nuclear translocation at 10 uM pretreated with compound for 4 hrs followed by stimulation with IL-1 beta for 1 hr by immunohistochemical staining/confocal microscopy. In kind it is cell-based. A digest of the protocol:
as §2

Data set [9] can be described thus: Inhibition of IKKalpha/IKKbeta in human HEK293T cells transfected with firefly luciferase gene assessed as inhibition of TNF-alpha-stimulated NF-kappaB signalling preincubated for 1 hr followed by TNF alpha stimulation measured after 3 hrs by luciferase reporter gene assay. Format: cell-based. The settings on record: HEK-293T. The essentials: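 Commercial NF-κB-driven luciferase reporter assay in HEK 293T cells stimulated with TNFα. EC50 was derived from the luminescence readout.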
In general terms: Reporter assays use an easily measured gene product as a stand-in for the process of interest.

A short description of data set [10]: Selectivity index, ratio of IC50 for human Hs578Bst cells to EC50 for human CA46 cells measured after 24 hrs by CellTiter-Glo luminescent assay. Format: toxicity. The conditions noted are these: Hs578Bst cells (IC50) versus CA46 cells (EC50). The essentials:
as §1

A short description of data set [11]: Selectivity index, ratio of IC50 for human Hs895SK cells to EC50 for human HS578T cells measured after 24 hrs by CellTiter-Glo luminescent assay. Format: toxicity. The settings on record: Hs895SK cells (IC50) versus HS578T cells (EC50). The essentials:
as §1

The nature of data set [12]: Selectivity index, ratio of IC50 for human HS895SK cells to EC50 for human RC-K8 cells measured after 24 hrs by CellTiter-Glo luminescent assay. The essentials: as §1

As to `C=C1C[C@]23C[C@@]1(O)CC[C@H]2[C@@]12C=CC(=O)[C@@](C)(C(=O)O1)[C@H]2[C@@H]3C(=O)OC`, the selectivity ratio at 24 h in data set [1] was 500; in data set [2], 500; in data set [5], 500; in [10], 500; in data set [11], greater than 500. Also, the results for the Ratio IC50/EC50 in data set [3], in [7] and in [12] were greater than 500, 500 and 500, respectively. Also, the inhibition entry in [4], in data set [6] and in data set [8] was “Active” each time. Also, in data set [9], the EC50 is 2600 nM.

(Values after ChEMBL document CHEMBL4725436, “Gibberellin JRA-003: A Selective Inhibitor of Nuclear Translocation of IKKα” (ACS Med Chem Lett, 2020).)
